Test results published in ChEMBL document CHEMBL1140080, “Adamantyl-substituted retinoid-derived molecules that interact with the orphan nuclear receptor small heterodimer partner: effects of replacing the 1-adamantyl or hydroxyl group on inhibition of cancer cell growth, induction of cancer cell apoptosis, and inhibition of SRC homology 2 …” (J Med Chem, 2008).

Assays:
[1] = test system: KG-1; experiment: Induction of apoptosis in human KG1 cells at 5.0 uM […] by acridine orange staining; type: functional
[2] = test system: DU-145; experiment: Antiproliferative activity against human DU145 cells at 20 uM after 72 hrs by MTT assay; type: functional; settings: DU-145, 72 h
Procedure, shortened: (§1)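 Cells attached for 24 h, then exposed 72 h to analogue in Me2SO or Me2SO alone (final Me2SO 0.1%), with media and compound renewed after 48 h. Viable cells were measured by MTS tetrazolium reduction in three replicates. Top concentration tested per compound was 2.5, 5, 10, 20 or 100 μM.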

[3] = target: T1, Tyrosine-protein phosphatase non-receptor type 11 (Homo sapiens, UniProt Q06124); experiment: Inhibition of SHP2 overexpressed in human KG1 cells; type: cell-based, KG-1
T1 sequence (Q06124 whole entry): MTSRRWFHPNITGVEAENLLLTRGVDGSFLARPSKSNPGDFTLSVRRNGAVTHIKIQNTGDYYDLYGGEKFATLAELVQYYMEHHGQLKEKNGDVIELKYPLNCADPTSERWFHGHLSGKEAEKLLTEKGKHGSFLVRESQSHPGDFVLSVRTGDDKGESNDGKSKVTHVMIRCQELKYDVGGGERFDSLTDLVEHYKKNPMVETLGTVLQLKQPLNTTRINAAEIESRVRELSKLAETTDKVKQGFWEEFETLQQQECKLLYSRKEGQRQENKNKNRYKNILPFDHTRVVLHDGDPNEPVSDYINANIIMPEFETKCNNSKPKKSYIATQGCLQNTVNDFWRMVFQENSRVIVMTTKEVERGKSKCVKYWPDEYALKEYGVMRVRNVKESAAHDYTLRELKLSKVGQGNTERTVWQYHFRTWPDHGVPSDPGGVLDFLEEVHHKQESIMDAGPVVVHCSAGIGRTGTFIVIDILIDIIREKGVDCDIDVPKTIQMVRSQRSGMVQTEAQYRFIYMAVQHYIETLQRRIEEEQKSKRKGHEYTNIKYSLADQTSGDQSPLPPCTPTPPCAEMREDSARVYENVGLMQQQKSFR
Procedure, shortened: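 Shp-2 PTP activity was measured as hydrolysis of the fluorogenic substrate 6,8-difluoro-4-methylumbelliferyl phosphate in the presence of analogue in Me2SO or Me2SO alone (final concentration 5%).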

[4] = Antiproliferative activity against human KG1 AML cells at 5 uM after 48 hrs by MTT assay; type: functional; settings: in the assay text read “by hemocytometer cell counting” for “by MTT assay”
Procedure, shortened: (§2)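 KG-1 cells in 5% FBS medium attached overnight, then treated 48 h with analogue in Me2SO or Me2SO alone (final 0.1%). Cells were harvested and counted by hemocytometer in triplicate wells. Highest concentration evaluated was 5 μM.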

[5] = test system: DU-145; experiment: Antiproliferative activity against human DU145 cells after 72 hrs by MTT assay; type: functional, cell-based; settings: DU-145, 72 h; procedure, shortened: as §1
[6] = test system: KG-1; experiment: Induction of apoptosis in human KG1 cells at 1.0 uM […] by acridine orange staining; type: functional
[7] = Antiproliferative activity against human KG1 AML cells after 48 hrs by MTT assay; type: functional, cell-based; settings: in the assay text read “by hemocytometer cell counting” for “by MTT assay”; procedure, shortened: as §2
[8] = test system: MDA-MB-231; experiment: Antiproliferative activity against human MDA-MB-231 cells after 72 hrs by MTT assay; type: functional, cell-based; settings: MDA-MB-231, 72 h; procedure, shortened: as §1
[9] = Antiproliferative activity against human H292 cells after 72 hrs by MTT assay; type: functional, cell-based; settings: NCI-H292, 72 h; procedure, shortened: as §1
[10] = test system: MDA-MB-231; experiment: Antiproliferative activity against human MDA-MB-231 cells at 20 uM after 72 hrs by MTT assay; type: functional; settings: MDA-MB-231, 72 h; procedure, shortened: as §1
[11] = Antiproliferative activity against human H292 cells at 20 uM after 72 hrs by MTT assay; type: functional; settings: NCI-H292, 72 h; procedure, shortened: as §1
[12] = target: T2, Nuclear receptor subfamily 0 group B member 2 (Homo sapiens) (UniProt Q15466); experiment: Displacement of [5,5'-3H2]AHPN from human recombinant GST-SHP at 50 uM by liquid scintillation counting relative to 3-Cl-AHPC
T2 sequence (whole entry): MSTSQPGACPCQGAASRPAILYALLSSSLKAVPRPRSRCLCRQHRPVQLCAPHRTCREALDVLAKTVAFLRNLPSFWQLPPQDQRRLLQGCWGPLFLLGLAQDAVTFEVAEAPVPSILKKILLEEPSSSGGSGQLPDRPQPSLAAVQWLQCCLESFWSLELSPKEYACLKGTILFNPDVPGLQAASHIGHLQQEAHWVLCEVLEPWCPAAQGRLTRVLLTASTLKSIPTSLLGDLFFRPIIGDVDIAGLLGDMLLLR
Procedure, shortened: (§3)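 Recombinant GST–human SHP was bound to glutathione–Sepharose beads and incubated 2 h with 5 nM [5,5′-3H2]AHPN with or without competitor (1.0, 5.0 or 50 μM). Beads were washed twice and counted. Displacement was expressed relative to 50 μM 3-Cl-AHPC set as 100%.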

[13] = Antiproliferative activity against human H292 cells at 100 uM after 72 hrs by MTT assay; type: functional; settings: NCI-H292, 72 h; procedure, shortened: as §1
[14] = target: T3, Nuclear receptor subfamily 0 group B member 2 (Homo sapiens, UniProt Q15466); experiment: Displacement of [5,5'-3H2]AHPN from human recombinant GST-SHP by liquid scintillation counting relative to 3-Cl-AHPC; procedure, shortened: as §3
T3 sequence (Q15466 whole entry): T2 sequence (whole entry)

[15] = test system: MDA-MB-231; experiment: Antiproliferative activity against human MDA-MB-231 cells at 100 uM after 72 hrs by MTT assay; type: functional; settings: MDA-MB-231, 72 h; procedure, shortened: as §1
[16] = test system: DU-145; experiment: Antiproliferative activity against human DU145 cells at 100 uM after 72 hrs by MTT assay; type: functional; settings: DU-145, 72 h; procedure, shortened: as §1
[17] = test system: DU-145; experiment: Antiproliferative activity against human DU145 cells at 10 uM after 72 hrs by MTT assay; type: functional; settings: DU-145, 72 h; procedure, shortened: as §1
[18] = Antiproliferative activity against human H292 cells at 10 uM after 72 hrs by MTT assay; type: functional; settings: NCI-H292, 72 h; procedure, shortened: as §1
[19] = test system: MDA-MB-231; experiment: Antiproliferative activity against human MDA-MB-231 cells at 10 uM after 72 hrs by MTT assay; type: functional; settings: MDA-MB-231, 72 h; procedure, shortened: as §1
[20] = test system: MDA-MB-231; experiment: Antiproliferative activity against human MDA-MB-231 cells at 5 uM after 72 hrs by MTT assay; type: functional; settings: MDA-MB-231, 72 h; procedure, shortened: as §1
[21] = test system: DU-145; experiment: Antiproliferative activity against human DU145 cells at 5 uM after 72 hrs by MTT assay; type: functional; settings: DU-145, 72 h; procedure, shortened: as §1
[22] = Antiproliferative activity against human H292 cells at 5 uM after 72 hrs by MTT assay; type: functional; settings: NCI-H292, 72 h; procedure, shortened: as §1
[23] = test system: KG-1; experiment: Induction of apoptosis in human KG1 cells at 25 uM […] by acridine orange staining; type: functional
[24] = test system: KG-1; experiment: Induction of apoptosis in human KG1 cells after 48 hrs by acridine orange staining; type: functional, cell-based; settings: KG-1, 48 h

IC50 [3] [nM] | IC50 [5] [µM] | IC50 [8] [µM] | Activity [12] [%] | IC50 [14] [nM] | Compound | Activity [1] [%] | Activity [4] [%] | Activity [6] [%] | IC50 [7] [µM] | IC50 [9] [µM] | inhibition at 100 µM [13] [%] | inhibition at 100 µM [15] [%] | inhibition at 100 µM [16] [%] | inhibition at 10 µM [17] [%] | inhibition at 10 µM [18] [%] | inhibition at 10 µM [19] [%] | also measured
10200 | > 20 | > 20 |  |  | CC1(c2cc(-c3ccc(/C=C/C(=O)O)cc3Cl)ccc2O)SCCCS1 | 5 | 0 | 5 | > 5 | > 20 |  |  |  |  |  |  | inhibition at 20 µM [2]: 8%; inhibition at 20 µM [10]: 13%; inhibition at 20 µM [11]: 6%
2110 | 16 | 67 | 90 | 1000 | O=C(O)/C=C/c1ccc(-c2ccc(F)c(C34CC5CC(CC(C5)C3)C4)c2)c(Cl)c1 | 0 | 0 | 0 | > 5 | 6 | 95 | 83 | 84 |  |  |  | 
450 | > 10 | > 10 |  |  | CC(C)(C)C#Cc1cc(-c2ccc(/C=C/C(=O)O)cc2Cl)ccc1O | 0 | 22 | 0 | > 5 | > 10 |  |  |  | 13 | 14 | 4 | 
500000 | > 100 | > 100 |  |  | O=C(O)/C=C/c1ccc(-c2ccc(F)cc2)c(Cl)c1 | 0 | 7 | 0 | > 5 | 47 | 60 | 9 | 23 | 15 | 18 | 0 | 
2270 | > 5 | > 5 | 103 | 500 | CC12CC3CC(C)(C1)CC(c1cc(-c4ccc(/C=C/C(=O)O)cc4Cl)ccc1O)(C3)C2 | 0 | 0 | 0 | > 5 | 3.6 |  |  |  |  |  |  | inhibition at 5 µM [20]: 7%; inhibition at 5 µM [21]: 23%; inhibition at 5 µM [22]: 66%; Activity [23]: 83%; IC50 [24]: 13.5 µM
